How the values were obtained:
[1] = biological target: cGMP-specific 3',5'-cyclic phosphodiesterase (Homo sapiens, UniProt O76074); assay: Inhibition of PDE5 (unknown origin)
Corpus cavernosum [2] = assay: Induction of smooth muscle relaxation in male albino rat corpus-cavernosum assessed as reduction in phenylephrine-induced contraction relative to sildenafil; assay type: functional
How it was run: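 Isolated penile corpus cavernosum strips from adult male albino rats anaesthetized with sodium pentobarbital (50mg/kg, i.v.), held in Krebs-Henseleit solution at 37°C aerated with carbogen under 1g initial tension. Equilibrated ~90 min with solution renewed every 15 min. Cumulative concentration-response curves in phenylephrine-contracted tissue, recorded isometrically.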

Corpus cavernosum [3] = assay: Induction of smooth muscle relaxation in male albino rat corpus-cavernosum assessed as reduction in phenylephrine-induced contraction; assay type: functional, tissue-based

Row | IC50 [1] [nM] | EC50 (Corpus cavernosum [3]) [nM] | Structure (SMILES) | Emax (Corpus cavernosum [2]) [%]
1 | 2.1 | – | COc1ccc(CNc2nc(OCc3ccccn3)ncc2C(=O)OCc2ccccn2)cc1Cl | –
2 | 12 | – | COc1ccc(CNc2nc(OCc3ccccn3)ncc2C(=O)NCCCCO)cc1Cl | –
3 | 2.7 | – | COc1ccc(CNc2nc(OCc3ccccn3)ncc2C(=O)NCc2ccccn2)cc1Cl | –
4 | 32 | – | COc1ccc(CNc2nc(N(C)CCO)ncc2C(=O)NCc2ccccn2)cc1Cl | –
5 | 3.5 | – | COc1ccc(CNc2nc(OCc3ccccn3)ncc2C(=O)N[C@H]2CC[C@@H](O)CC2)cc1Cl | –
6 | – | 5050 | O=c1[nH]c(CNc2ccccc2O)nc2c1cnn2-c1ccc(Br)cc1 | 133
7 | – | 234 | CCCOc1ccccc1-c1nc2c(cnn2-c2ccccc2)c(=O)[nH]1 | 150
8 | – | 500 | CC(C)Oc1ccccc1-c1nc2c(cnn2-c2ccccc2)c(=O)[nH]1 | 130
9 | 63 | – | COc1ccc(CNc2nc(N3CCCC[C@H]3CO)ncc2C(=O)NCc2ncccn2)cc1Cl | –
10 | – | 4.89 | CCCCOc1ccccc1-c1nc2c(cnn2-c2ccc(Br)cc2)c(=O)[nH]1 | 160
11 | 12 | – | COc1ccc(CNc2nc(OCc3ccccn3)ncc2C(=O)Nc2ncccn2)cc1Cl | –
12 | – | 280 | CC(C)Oc1ccccc1-c1nc2c(cnn2-c2ccc(Br)cc2)c(=O)[nH]1 | –
13 | 6.1 | – | COc1ccc(CNc2nc(N3CCC[C@H]3CO)ncc2C(=O)NC[C@@H]2CN(C)CCO2)cc1Cl | –
14 | 85 | – | COc1ccc(CN(C)c2nc(OCc3ccccn3)ncc2C(=O)NCc2ccccn2)cc1Cl | –
15 | 6.6 | – | COc1ccc(CNc2nc(N3CCC[C@H]3CO)ncc2C(=O)NCCCO)cc1Cl | –
16 | 1.2 | – | COc1ccc(CNc2nc(N3CCC[C@@H]3CO)ncc2C(=O)NCc2ccccn2)cc1Cl | –
17 | 25 | – | COc1ccc(CN=c2[nH]c(N3CCC[C@H]3CO)ncc2C(=O)NCc2ncccn2)cc1Cl (stereo in doubt; T5) | –
18 | 54 | – | COc1ccc(CNc2nc(N3CCCC[C@H]3CO)ncc2C(=O)NCc2ccccn2)cc1Cl | –

Row | IC50 [1] [nM] | EC50 (Corpus cavernosum [3]) [nM] | Structure (SMILES) | Emax (Corpus cavernosum [2]) [%]
19 | – | 338 | O=c1[nH]c(-c2ccccc2O)nc2c1cnn2-c1ccc(Br)cc1 | 167
20 | – | 100 | COC(=O)c1ccccc1OCc1nc2c(cnn2-c2ccccc2)c(=O)[nH]1 | 130
21 | – | 250 | O=c1[nH]c(CNc2ccccc2O)nc2c1cnn2-c1ccccc1 | 125
22 | 5.2 | – | COc1ccc(CN=c2[nH]c(N3CCC[C@H]3CO)ncc2C(=O)NCc2ncccn2)cc1Cl (stereo in doubt; T6) | –
23 | – | 223 | O=C(O)c1ccccc1OCc1nc2c(cnn2-c2ccccc2)c(=O)[nH]1 | –
24 | 59 | – | COc1ccc(CNc2nc(N3CCC(O)CC3)ncc2C(=O)NCc2ccccn2)cc1Cl | –
25 | 4.2 | – | COc1ccc(CNc2nc(OCc3ccccn3)ncc2C(=O)OCc2ncccn2)cc1Cl | –
26 | – | 707 | Nc1ccccc1NCc1nc2c(cnn2-c2ccc(Br)cc2)c(=O)[nH]1 | 148
27 | 6.5 | – | COc1ccc(CNc2nc(N3Cc4ccccc4C[C@@H]3CO)ncc2C(=O)NCc2ccccn2)cc1Cl | –
28 | – | 830 | CCCOc1ccccc1-c1nc2c(cnn2-c2ccc(Br)cc2)c(=O)[nH]1 | 140
29 | – | 630 | CCCCOc1ccccc1-c1nc2c(cnn2-c2ccccc2)c(=O)[nH]1 | 170
30 | 5.6 | – | COc1ccc(CNc2nc(OCc3ccccn3)ncc2C(=O)NCCN2CCOCC2)cc1Cl | –
31 | 15 | – | COCCCNC(=O)c1cnc(OCc2ccccn2)nc1NCc1ccc(OC)c(Cl)c1 | –
32 | 13 | – | COc1ccc(CNc2nc(OCc3ccccn3)ncc2C(=O)NCCCO)cc1Cl | –
33 | 1.8 | – | COc1ccc(CNc2nc(N3CCC[C@H]3CO)ncc2C(=O)N[C@H]2CC[C@H](O)CC2)cc1Cl | –
34 | – | 500 | O=c1[nH]c(-c2ccccc2O)nc2c1cnn2-c1ccccc1 | 93
35 | 32 | – | COc1ccc(CNc2nc(N3CCO[C@H](CO)C3)ncc2C(=O)NCc2ccccn2)cc1Cl | –
36 | – | 6800 | Nc1ccccc1NCc1nc2c(cnn2-c2ccccc2)c(=O)[nH]1 | 113
